In PMC5615155 (Toxicology Reports, 2017):
“Also recorded” adds a separate entry of the source.

Columns and labels:
[1] = tested on: human peripheral blood lymphocytes (HPBL); test: in vitro micronucleus test; type: cell-based
In short: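 HPBL micronucleus test per OECD 487, GLP. Exposures: 4 h −S9, 4 h +S9 (Aroclor 1254-induced male rat liver), 24 h −S9. DMSO solvent; positive controls vinblastine (−S9) and cyclophosphamide (+S9). 4 h cultures were washed, then 20 h in cytochalasin B 6.0 μg/mL. Dose range from preliminary toxicity test (0.2–2000 μg/mL). Duplicate cultures: CBPI from ≥1000 cells; ≥2000 binucleated cells scored.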

CYP3A4 = CYP3A4 (Homo sapiens, UniProt P08684); test: CYP inhibition, spectrofluorimetric; type: biochemical; settings: recombinant human CYP3A4 expressed in insect Sf9 cells
Sequence of CYP3A4 (P08684 whole entry, canonical isoform): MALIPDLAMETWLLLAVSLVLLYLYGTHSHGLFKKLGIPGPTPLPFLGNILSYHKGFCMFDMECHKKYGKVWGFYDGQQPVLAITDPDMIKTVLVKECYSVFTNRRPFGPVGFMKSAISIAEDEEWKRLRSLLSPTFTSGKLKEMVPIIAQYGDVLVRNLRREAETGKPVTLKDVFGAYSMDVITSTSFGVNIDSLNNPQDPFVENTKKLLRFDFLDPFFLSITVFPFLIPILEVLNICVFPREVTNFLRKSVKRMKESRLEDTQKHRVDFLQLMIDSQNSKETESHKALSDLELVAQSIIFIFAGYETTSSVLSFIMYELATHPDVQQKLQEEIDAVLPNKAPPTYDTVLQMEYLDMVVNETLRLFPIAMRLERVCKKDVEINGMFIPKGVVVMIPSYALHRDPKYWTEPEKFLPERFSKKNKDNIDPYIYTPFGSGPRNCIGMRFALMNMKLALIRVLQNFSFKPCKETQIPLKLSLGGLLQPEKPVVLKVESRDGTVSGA
In short: (§1)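 Inhibition was assayed with recombinant human CYP isoforms expressed in insect Sf9 cells. Turnover of spectrofluorimetric substrates was read by fluorescence. Test compound was tested at a single concentration of 10 μM.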

[2] = single-dose pharmacokinetics and oral bioavailability; type: in vivo, Sprague-Dawley rats; settings: for clearance: CL, S2218 iv 1 mg/kg bw
CYP2C19 = CYP2C19 (Homo sapiens, UniProt P33261); test: CYP inhibition, spectrofluorimetric; type: biochemical; settings: recombinant human CYP2C19 expressed in insect Sf9 cells
Sequence of CYP2C19 (P33261 whole entry): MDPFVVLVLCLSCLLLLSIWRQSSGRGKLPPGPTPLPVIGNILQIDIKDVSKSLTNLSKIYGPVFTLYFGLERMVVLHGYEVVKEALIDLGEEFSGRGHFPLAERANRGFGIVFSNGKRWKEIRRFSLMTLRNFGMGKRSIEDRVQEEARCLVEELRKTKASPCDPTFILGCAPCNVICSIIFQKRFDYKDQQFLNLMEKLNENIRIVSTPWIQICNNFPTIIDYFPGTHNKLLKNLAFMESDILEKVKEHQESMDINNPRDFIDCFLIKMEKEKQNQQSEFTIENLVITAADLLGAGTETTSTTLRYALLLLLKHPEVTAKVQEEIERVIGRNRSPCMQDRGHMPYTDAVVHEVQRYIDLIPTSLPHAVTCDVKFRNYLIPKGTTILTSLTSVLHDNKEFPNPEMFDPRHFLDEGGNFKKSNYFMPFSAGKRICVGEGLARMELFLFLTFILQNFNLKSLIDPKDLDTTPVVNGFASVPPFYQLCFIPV
In short: as §1

solubility / dissolution = type: physicochemical; settings: S8069 at 10 mg/mL; S2218 at all dose levels
[3] = 28-day dose-range finding dietary toxicity study; type: in vivo, CD [Crl:CD(SD)] rats
In short: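 This 28-day dose-range-finding study used CD [Crl:CD(SD)] rats, 8/sex/group. Rats received test compound continuously in the diet at nominal 10, 30 or 100 mg/kg bw/day; controls got untreated diet. Dietary concentration (ppm) was adjusted weekly from body weight and food consumption to keep mg/kg bw/day doses constant. NOAEL was set from the 28-day findings.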

[4] = cited from earlier work
[5] = toxicokinetics in 13-week dietary study; type: in vivo, Sprague-Dawley rats
[6] = female, Sprague-Dawley, rat, plasma, iv, 1 mg/kg
[7] = female, Sprague-Dawley, rat, plasma, po, 10 mg/kg
[8] = female, Sprague-Dawley, rat, plasma, po, 30 mg/kg
[9] = female, Sprague-Dawley, rat, plasma, po, 100 mg/kg
[10] = male, Sprague-Dawley, rat, plasma, iv, 1 mg/kg
[11] = male, Sprague-Dawley, rat, plasma, po, 10 mg/kg
[12] = male, Sprague-Dawley, rat, plasma, po, 30 mg/kg
[13] = male, Sprague-Dawley, rat, plasma, po, 100 mg/kg

Q: With `Cc1cc(C(=O)NC(C)(C)COc2cccc3c2C(N)=NS(=O)(=O)N3)cc(C)n1` [S2218, N-(1-((4-amino-2,2-dioxido-1H-benzo[c][1,2,6]thiadiazin-5-yl)oxy)-2-methylpropan-2-yl)-2,6-dimethylisonicotinamide] as the molecule, how does the “Micronucleus formation (in vitro), result” value ([1]; 250–1000 μg/mL, 24 h exposure, −S9) read?
A: negative for the induction of micronuclei

Q: What about the “Micronucleus formation (in vitro), result” value ([1]; 500–2000 μg/mL, 4 h exposure, ±S9) of the same molecule?
A: neither clastogenic nor aneugenic; also recorded: negative for the induction of micronuclei

Q: And the “cytotoxicity (55 ± 5% CBPI relative to vehicle control)” value ([1]; micronucleus assay, any dose, three treatment conditions)?
A: not observed

Q: What about the “concentration with visible precipitate” value ([1]; non-activated 24 h exposure) of the same molecule?
A: ≥ 1000 µg/mL

Q: What about the “concentration with visible precipitate” value ([1]; non-activated and S9-activated 4 h exposure) of the same molecule?
A: 2000 µg/mL

Q: What about the inhibition at 10 μM (CYP3A4) of the same molecule?
A: ≤ 7%

Q: And the “female/male ratio of mean AUClast” value ([2]; IV 1 mg/kg)?
A: 0.88

Q: What about the “female/male ratio of mean Cmax” value ([2]; IV 1 mg/kg) of the same molecule?
A: 1.06

Q: And the t1/2 ([2]; S2218 oral gavage 10 mg/kg bw, M, 10 mg/kg)?
A: 45.8 ± 4.38 min

Q: And the bioavailability ([2]; both, Sprague-Dawley, rat, plasma, po, %F, both test articles, male and female rats, all doses)?
A: 0.14 to 0.77%

Q: And the AUC(0-t) [2, 6]?
A: 440 ± 57.1 ng·h/mL

Q: And the Cmax [2, 6]?
A: 3.15 ± 0.399 µg/mL

Q: And the Tmax [2, 6]?
A: 1.98 min

Q: What about the Vd [2, 6] of the same molecule?
A: 0.575 L/kg

Q: What about the clearance ([2]; female, Sprague-Dawley, rat, plasma, iv, 1 mg/kg, F) of the same molecule?
A: 38.3 mL/min/kg

Q: And the half-life ([2]; female, Sprague-Dawley, rat, plasma, iv, 1 mg/kg, t1/2, S2218 iv 1 mg/kg bw, F)?
A: 10.4 ± 0.24 min

Q: And the AUC(0-t) [2, 7]?
A: 19.1 ± 10.5 ng·h/mL

Q: And the Cmax [2, 7]?
A: 0.0221 ± 0.00855 µg/mL

Q: And the Tmax [2, 7]?
A: 18.8 ± 7.5 min

Q: What about the AUC(0-t) [2, 8] of the same molecule?
A: 37.7 ± 14 ng·h/mL

Q: What about the Cmax [2, 8] of the same molecule?
A: 0.0368 ± 0.0148 µg/mL

Q: What about the Tmax [2, 8] of the same molecule?
A: 18.8 ± 7.5 min

Q: And the AUC(0-t) [2, 9]?
A: 65.9 ± 34.6 ng·h/mL

Q: And the Cmax [2, 9]?
A: 0.0387 ± 0.0204 µg/mL

Q: And the Tmax [2, 9]?
A: 15 min

Q: What about the half-life ([2]; female, Sprague-Dawley, rat, plasma, po, mean t1/2 of S2218 in plasma, oral dose of S2218 or S8069, female rats) of the same molecule?
A: 45 to 75 min

Q: And the “CL as % of hepatic blood flow” value ([2]; iv, F)?
A: 69.6%

Q: What about the “Vss as % of total body water volume” value ([2]; iv, F) of the same molecule?
A: 86.1%

Q: What about the “CL as % of hepatic blood flow” value ([2]; iv, M) of the same molecule?
A: 60.9%

Q: And the “Vss as % of total body water volume” value ([2]; iv, M)?
A: 80.2%

Q: And the AUC(0-t) [2, 10]?
A: 500 ± 47.9 ng·h/mL

Q: And the Cmax [2, 10]?
A: 2.98 ± 0.291 µg/mL

Q: And the Tmax [2, 10]?
A: 1.98 min

Q: And the Vd [2, 10]?
A: 0.536 L/kg

Q: What about the clearance ([2]; male, Sprague-Dawley, rat, plasma, iv, 1 mg/kg, M) of the same molecule?
A: 33.5 mL/min/kg

Q: And the half-life ([2]; male, Sprague-Dawley, rat, plasma, iv, 1 mg/kg, t1/2, S2218 iv 1 mg/kg bw, M)?
A: 11.1 ± 1.56 min

Q: And the AUC(0-t) [2, 11]?
A: 18.1 ± 4.84 ng·h/mL

Q: What about the Cmax [2, 11] of the same molecule?
A: 0.0168 ± 0.00603 µg/mL

Q: And the Tmax [2, 11]?
A: 18.8 ± 7.5 min

Q: And the AUC(0-t) [2, 12]?
A: 33.2 ± 20.7 ng·h/mL

Q: What about the Cmax [2, 12] of the same molecule?
A: 0.0312 ± 0.0146 µg/mL

Q: And the Tmax [2, 12]?
A: 22.5 ± 8.64 min

Q: What about the AUC(0-t) [2, 13] of the same molecule?
A: 96.6 ± 31.4 ng·h/mL

Q: And the Cmax [2, 13]?
A: 0.0763 ± 0.0288 µg/mL

Q: What about the Tmax [2, 13] of the same molecule?
A: 20 ± 8.64 min

Q: What about the half-life ([2]; male, Sprague-Dawley, rat, plasma, po, mean t1/2 of S2218 in plasma, oral dose of S2218 or S8069, male rats) of the same molecule?
A: 40.2 to 51.6 min

Q: And the inhibition at 10 μM (CYP2C19)?
A: ≤ 7%

Q: What about the “state in 1% methylcellulose dosing formulation” value (solubility / dissolution) of the same molecule?
A: formed a suspension

Q: And the Findings ([3]; 10, 30, 100 mg/kg bw/day food ad-mix)?
A: Slight increase in food consumption and mean body weight in males at 10 and 30 mg/kg bw/day

Q: And the NOAEL at 28 days ([3]; both, CD [Crl:CD(SD)], rat, in vivo, oral)?
A: 100 mg/kg/day

Q: And the “water solubility at low pH vs S6973 and S617” value [4]?
A: improved water solubility at low pH

Q: And the “ACUM Ratio (dose-normalized AUC0-24h Day 91/Day 7)” value ([5]; 30 mg/kg bw, M + F)?
A: 1.88

Q: And the “ACUM Ratio (dose-normalized AUC0-24h Day 91/Day 7)” value ([5]; 70 mg/kg bw, M + F)?
A: 0.954

Q: And the “ACUM Ratio (dose-normalized AUC0-24h Day 91/Day 7)” value ([5]; 140 mg/kg bw, F)?
A: 0.768

Q: And the “ACUM Ratio (dose-normalized AUC0-24h Day 91/Day 7)” value ([5]; 140 mg/kg bw, M)?
A: 4.55

Q: And the “ACUM Ratio (dose-normalized AUC0-24h Day 91/Day 7)” value ([5]; 140 mg/kg bw, M + F)?
A: 2.30
